Results on 25 compounds are retold here after ChEMBL document CHEMBL1133729, “Design, synthesis, and structure-activity relationships of phthalimide-phenylpiperazines: a novel series of potent and selective alpha(1)(a)-adrenergic receptor antagonists” (J Med Chem, 2000).

The target of test [1] is Adrenergic receptors; alpha-1 A & B (Homo sapiens) (UniProt P35348+P35368). Kind of test: Ratio of binding affinity towards Alpha1b to Alpha-1A. Type of test: protein assay. The method in brief: (§1)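 Human α1a, α1b and α1d cDNAs transiently expressed in COS-1 cells (DEAE-dextran); membranes harvested 72 h post-transfection. Competition versus 50 pM [125I]HEAT (final), 0.1 pM–10 μM test compound in half-log steps, in TNE buffer pH 7.4. Membrane protein 0.1 μg (α1a, α1b) or 2.6 μg (α1d); 1 h at 25 °C. Filtration, scintillation counting; Ki = IC50/(1 + [L]/Kd). Ratios are subtype Ki over α1a Ki.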

Test [2] concerns the target T1, Alpha-1D adrenergic receptor (Homo sapiens, UniProt P25100).
T1 sequence (P25100 whole entry): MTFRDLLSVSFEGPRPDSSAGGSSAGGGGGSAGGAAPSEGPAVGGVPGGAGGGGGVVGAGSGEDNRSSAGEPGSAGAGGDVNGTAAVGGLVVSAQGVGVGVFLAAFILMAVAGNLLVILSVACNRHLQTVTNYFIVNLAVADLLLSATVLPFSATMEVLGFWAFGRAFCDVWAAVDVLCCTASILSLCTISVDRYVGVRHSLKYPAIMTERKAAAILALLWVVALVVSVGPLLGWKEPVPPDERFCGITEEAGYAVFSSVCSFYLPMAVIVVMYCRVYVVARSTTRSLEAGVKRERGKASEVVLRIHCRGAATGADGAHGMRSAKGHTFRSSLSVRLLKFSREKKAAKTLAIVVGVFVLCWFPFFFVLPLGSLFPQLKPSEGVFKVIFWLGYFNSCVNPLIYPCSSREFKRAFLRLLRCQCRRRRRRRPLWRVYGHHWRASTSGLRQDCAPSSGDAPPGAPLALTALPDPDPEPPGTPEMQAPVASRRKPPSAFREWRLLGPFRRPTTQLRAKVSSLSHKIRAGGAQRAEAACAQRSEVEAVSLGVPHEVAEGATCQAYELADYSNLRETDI
Kind of test: Binding affinity towards cloned human alpha-1D adrenergic receptor was determined using [125]-HEAT as radioligand. The method in brief:
as §1

In test [3] the target is T2, Alpha-1A adrenergic receptor (Homo sapiens, UniProt P35348).
T2 sequence (P35348 whole entry): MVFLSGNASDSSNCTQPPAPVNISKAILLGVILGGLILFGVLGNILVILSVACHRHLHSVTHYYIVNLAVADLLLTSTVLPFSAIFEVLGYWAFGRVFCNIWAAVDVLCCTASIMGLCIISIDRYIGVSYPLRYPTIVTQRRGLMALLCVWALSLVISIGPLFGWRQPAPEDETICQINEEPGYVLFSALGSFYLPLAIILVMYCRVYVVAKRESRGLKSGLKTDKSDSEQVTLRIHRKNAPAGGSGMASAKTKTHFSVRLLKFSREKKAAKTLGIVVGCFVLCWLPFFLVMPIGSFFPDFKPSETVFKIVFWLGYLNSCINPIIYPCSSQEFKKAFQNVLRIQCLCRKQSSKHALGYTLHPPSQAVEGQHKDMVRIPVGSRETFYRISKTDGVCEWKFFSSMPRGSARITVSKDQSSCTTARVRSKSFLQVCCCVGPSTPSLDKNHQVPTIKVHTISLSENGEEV
Description: Binding affinity towards cloned human alpha-1A adrenergic receptor was determined using [125]-HEAT as radioligand.

The target in test [4] is T3, Alpha-1B adrenergic receptor (Homo sapiens, UniProt P35368).
T3 sequence (P35368 whole entry): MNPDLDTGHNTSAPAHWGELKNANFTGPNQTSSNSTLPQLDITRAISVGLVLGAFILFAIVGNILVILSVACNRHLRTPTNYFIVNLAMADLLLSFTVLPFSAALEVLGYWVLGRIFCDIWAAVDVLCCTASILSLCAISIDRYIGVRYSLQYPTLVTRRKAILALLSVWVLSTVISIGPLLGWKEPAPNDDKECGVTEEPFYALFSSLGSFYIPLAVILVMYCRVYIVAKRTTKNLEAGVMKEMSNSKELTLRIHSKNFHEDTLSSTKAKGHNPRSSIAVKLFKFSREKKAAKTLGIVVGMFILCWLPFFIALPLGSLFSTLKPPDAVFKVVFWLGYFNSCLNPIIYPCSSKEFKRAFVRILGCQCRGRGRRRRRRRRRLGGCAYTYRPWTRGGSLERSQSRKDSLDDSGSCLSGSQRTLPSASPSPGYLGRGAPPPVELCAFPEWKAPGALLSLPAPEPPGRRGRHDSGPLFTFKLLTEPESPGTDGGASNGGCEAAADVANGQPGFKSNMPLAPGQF
Description: Binding affinity towards cloned human alpha-1B adrenergic receptor was determined using [125]-HEAT as radioligand. The method, boiled down:
as §1

The test system of test [5] is Alpha-1D/Alpha-1A adrenergic receptor (Homo sapiens). Description: Ratio of binding affinity towards Alpha1d to Alpha-1A.

What is called Ki is a measure of affinity in units of concentration, obtained from inhibition or displacement. Read a low Ki as higher affinity. As to `COc1ccccc1N1CCN(CC(O)CNC(=O)c2ccc3c(c2)C(=O)N(c2cccc(F)c2)C3=O)CC1` (stereo not given), the Ratio in test [1] is > 90. Further, the Ki is 540 nM in test [2], 22 nM in test [3] and > 2000 nM in test [4].
For `COc1cc(N2C(=O)c3ccc(C(=O)NCC(O)CN4CCN(c5ccccc5OC(C)C)CC4)cc3C2=O)cc(OC)c1OC` (stereo not given), the values for the Ratio in test [5] and in test [1] were 125 and > 1640, respectively. The Ki is 152 nM in test [2], 1.22 nM in test [3] and > 2000 nM in test [4].
For the compound `CC(C)Oc1ccccc1N1CCN(CC(O)CNC(=O)c2ccc3c(c2)C(=O)N(c2ccc(Cl)cc2)C3=O)CC1` (stereo not given), the Ratio in test [1] was 640. For the same compound, the Ki was 55 nM in test [2], 0.95 nM in test [3] and 606 nM in test [4].
With `CC(C)Oc1ccccc1N1CCN(CC(O)CNC(=O)c2ccc3c(c2)C(=O)N(c2cccc(F)c2)C3=O)CC1` (stereo not given), in test [1], the Ratio was > 1220. In addition, the inhibition constant (Ki) was 75 nM in test [2], 1.5 nM in test [3] and > 2000 nM in test [4].
`CC(C)Oc1ccccc1N1CCN(CC(O)CNC(=O)c2ccc3c(c2)C(=O)N(c2ccc(O)cc2)C3=O)CC1` (stereo not given): in test [1], the Ratio was > 2270. For the same compound, the Ki in test [2] was 28 nM; in test [3] it was 0.88 nM; in test [4], > 2000 nM.
The corresponding values for `Cc1cccc(N2C(=O)c3ccc(C(=O)NCC(O)CN4CCN(c5ccccc5OC(C)C)CC4)cc3C2=O)c1` (stereo not given) are > 2220, 73 nM, 0.9 nM and > 2000 nM.
Turning to `Cc1ccc(N2C(=O)c3ccc(C(=O)NCC(O)CN4CCN(c5ccccc5OC(C)C)CC4)cc3C2=O)cc1` (stereo not given), the Ratio in test [1] was > 3030. The Ki in test [2] is 62 nM; in test [3] it was 0.66 nM; in test [4], > 2000 nM.
`CC(C)Oc1ccccc1N1CCN(C[C@H](O)CNC(=O)c2ccc3c(c2)C(=O)N(c2cccc(F)c2)C3=O)CC1`: the Ratio in test [1] is > 250. For the same compound, the Ki in test [2] is 63 nM; in test [3], 8 nM; in test [4], > 2000 nM.
As for `COc1ccc(N2C(=O)c3ccc(C(=O)NCC(O)CN4CCN(c5ccccc5OC(C)C)CC4)cc3C2=O)cc1` (stereo not given), the Ki in test [2] was 51 nM; in test [4] it was > 2000 nM.
For the compound `CC(C)Oc1ccccc1N1CCN(CC(O)CNC(=O)c2ccc3c(c2)C(=O)N(c2ccc(C(C)(C)C)cc2)C3=O)CC1` (stereo not given), the Ratio in test [1] is > 650. In addition, the inhibition constant Ki in test [2] is 75 nM; in test [3], 3.05 nM; in test [4], > 2000 nM.
Turning to `CC(C)Oc1ccccc1N1CCN(CC(O)CNC(=O)c2ccc3c(c2)C(=O)N(c2cccc(Cl)c2)C3=O)CC1` (stereo not given), the Ratio was 54 in test [5] and 800 in test [1]. Moreover, the inhibition constant (Ki) was found to be 41 nM in test [2], 0.76 nM in test [3] and 605 nM in test [4].
As for `COc1ccc(N2C(=O)c3ccc(C(=O)NC[C@@H](O)CN4CCN(c5ccccc5OC(C)C)CC4)cc3C2=O)cc1`, the Ki in test [2] was 52 nM; in test [4], > 2000 nM.
Regarding `CC(C)Oc1ccccc1N1CCN(CC(O)CNC(=O)c2ccc3c(c2)C(=O)N(c2ccccc2)C3=O)CC1` (stereo not given), the values for the Ratio in test [5] and in test [1] were 72 and > 1820, respectively. Moreover, the inhibition constant (Ki) in test [2] was 65 nM; in test [3], 0.9 nM; in test [4], > 2000 nM.
As to `CC(C)Oc1ccccc1N1CCN(CC(O)CNC(=O)c2ccc3c(c2)C(=O)N(c2ccc(F)cc2)C3=O)CC1` (stereo not given), the Ratio in test [1] is > 1100. The Ki in test [2] is 111 nM; in test [3] it was 1.5 nM; in test [4], > 1660 nM.
`CC(C)Oc1ccccc1N1CCN(CCCNC(=O)c2ccc3c(c2)C(=O)N(c2ccc(O)cc2)C3=O)CC1`: the Ratio is 50 in test [5] and 1270 in test [1]. For the same compound, the Ki in test [2] came to 10 nM; in test [3], 0.2 nM; in test [4], 255 nM.
For `COc1ccc(N2C(=O)c3ccc(C(=O)NC[C@H](O)CN4CCN(c5ccccc5OC(C)C)CC4)cc3C2=O)cc1`, the inhibitory constant (Ki) in test [2] was 124 nM; in test [4] it was > 1750 nM.
As to `CC(C)Oc1ccccc1N1CCN(C[C@@H](O)CNC(=O)c2ccc3c(c2)C(=O)N(c2ccc(O)cc2)C3=O)CC1`, the Ratio in test [1] was > 4350. The inhibition constant Ki in test [2] was 137 nM; in test [3], 0.46 nM; in test [4] it was > 2000 nM.
For `COC(CNC(=O)c1ccc2c(c1)C(=O)N(c1cccc(F)c1)C2=O)CN1CCN(c2ccccc2OC(C)C)CC1` (stereo not given), in test [1], the Ratio is > 290. Further, the Ki in test [2] was 407 nM; in test [3], 6.9 nM; in test [4], > 2000 nM.
With `CC(C)Oc1ccccc1N1CCN(CC(O)CNC(=O)c2ccc3c(c2)C(=O)N(c2ccc(Cl)c(Cl)c2)C3=O)CC1` (stereo not given), the figures for the Ratio in test [5] and in test [1] were 43 and 1030, respectively. For the same compound, the Ki was found to be 51 nM in test [2], 1.19 nM in test [3] and 1230 nM in test [4].
On to `COc1ccccc1N1C(=O)c2ccc(C(=O)NCC(O)CN3CCN(c4ccccc4OC(C)C)CC3)cc2C1=O` (stereo not given), for which the Ratio in test [1] came to 1110. Besides, the Ki is 72 nM in test [2], 1.47 nM in test [3] and 1640 nM in test [4].
In the case of `CC(C)Oc1ccccc1N1CCN(CC(O)CNC(=O)c2ccc3c(c2)C(=O)N(c2ccc([N+](=O)[O-])cc2)C3=O)CC1` (stereo not given), in test [1], the Ratio is > 1110. Also, the Ki in test [2] is 38 nM; in test [3] it was 1.8 nM; in test [4] it was > 2000 nM.
Consider `COc1ccc(N2C(=O)c3ccc(C(=O)NCC(O)CN4CCN(c5ccccc5OC(C)C)CC4)cc3C2=O)cc1OC` (stereo not given), for which the Ratio in test [5] is 57; in test [1], > 2040. The inhibition constant Ki is 56 nM in test [2], 0.98 nM in test [3] and > 2000 nM in test [4].
For `CCOc1ccccc1N1CCN(CC(O)CNC(=O)c2ccc3c(c2)C(=O)N(c2cccc(F)c2)C3=O)CC1` (stereo not given), the Ratio in test [1] is > 470. Moreover, the Ki in test [2] is 137 nM; in test [3] it was 4.25 nM; in test [4], > 2000 nM.
Turning to `CC(C)Oc1ccccc1N1CCN(CCCNC(=O)c2ccc3c(c2)C(=O)N(c2ccc(N(C)C)cc2)C3=O)CC1`, the Ratio in test [1] is 2580. Further, the figures for the Ki in test [2], in test [3] and in test [4] were 15 nM, 0.18 nM and 465 nM, respectively.
For the compound `CC(C)Oc1ccccc1N1CCN(CC(O)CNC(=O)c2ccc3c(c2)C(=O)N(c2ccc(N(C)C)cc2)C3=O)CC1` (stereo not given), the Ratio in test [1] was > 2000. Also, the figures for the Ki in test [2], in test [3] and in test [4] were 40 nM, 0.8 nM and > 2000 nM, respectively.
